Reference: ChEMBL document CHEMBL1130838, “N-[4-(1,1'-biphenyl)methyl]-4-(4-thiomorpholinylmethyl) benzenamines as non-oxazolidinone analogues of antimycobacterial U-100480” (1998)
Values after ≈ are worked out from the molar mass of the structure shown.

Experiments:
Mycobacterium gordonae = assay: In vitro cytotoxicity against Mycobacterium gordonae (CIP 6427) was determined; assay type: functional
Outline: (§1)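 Broth microdilution in Middlebrook 7H9. Stocks were made in DMSO and filter-sterilized (0.2 μm), then serially diluted 2-fold in water. Tubes were incubated at 37°C for 10-15 days, with a drug-free control tube in each experiment. MIC (μg/mL) is the lowest concentration giving no visible turbidity.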

Vero = assay: Minimal toxic dose that induced a reduction of 50% of cell growth in Vero cell line […]; assay type: functional, Chlorocebus sabaeus
Outline: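 VERO monolayers in Dulbecco's modified MEM with 2% fetal calf serum were seeded at 9'10⁴ cells per well in six-well plates. Compounds, dissolved in DMSO at 10 mg/mL initially, were added after 24 h. Five days later, cells were trypsinised and counted in a Neubauer chamber. MTD50 was the concentration giving 50% growth reduction versus control.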

Mycobacterium marinum = assay: In vitro cytotoxicity against Mycobacterium marinum (CIP 6423) was determined; assay type: functional; outline: as §1
Mycobacterium avium [1] = assay: In vitro cytotoxicity against Mycobacterium avium (CIP 103317) was determined
[2] = tested on: Mycolicibacterium smegmatis; assay: In vitro cytotoxicity against Mycobacterium smegmatis CIP (103599) was determined; assay type: functional; outline: as §1
[3] = tested on: Mycobacterium tuberculosis; assay: In vitro minimum inhibitory concentration against Mycobacterium tuberculosis CIP 103471 was determined; assay type: functional
Outline: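 Broth microdilution in Middlebrook 7H9 with 10% ADC. DMSO stocks were filter-sterilised (0.2 μm nylon), then serially diluted 2-fold in water. Tubes were incubated at 37°C for 10-15 days alongside a drug-free control. MIC was the lowest concentration with no visible turbidity.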

Mycobacterium avium [4] = assay: In vitro cytotoxicity against Mycobacterium avium (CIP 103317) was determined; assay type: functional

SMILES	MIC (Mycobacterium gordonae) [mg/L]	MTD50 (Vero) [µg/mL]	MIC (Mycobacterium marinum) [mg/L]	MIC (Mycobacterium avium [1]) [mg/L]	MIC [2] [mg/L]	MIC [3] [mg/L]	MIC (Mycobacterium avium [4]) [mg/L]
c1ccc(-c2ccc(CNc3ccc(CN4CCSCC4)cc3)cc2)cc1	8 (≈ 21.4 µM)	8	8 (≈ 21.4 µM)	4 (≈ 10.7 µM)	> 16	0.5 (≈ 1.33 µM)	–
CN(Cc1ccc(-c2ccccc2)cc1)c1ccc(CN2CCSCC2)cc1	> 16	8	8 (≈ 20.6 µM)	–	> 16	0.5 (≈ 1.29 µM)	4 (≈ 10.3 µM)
CN[C@@H]1[C@H](O[C@H]2[C@H](O[C@H]3[C@H](O)[C@@H](O)[C@H](N=C(N)N)[C@@H](O)[C@@H]3N=C(N)N)O[C@@H](C)[C@]2(O)C=O)O[C@@H](CO)[C@H](O)[C@H]1O [STREPTOMYCIN]	16 (≈ 27.5 µM)	>64	32 (≈ 55 µM)	–	8 (≈ 13.8 µM)	0.5 (≈ 0.86 µM)	4 (≈ 6.88 µM)
C[N+](C)(Cc1ccc(-c2ccccc2)cc1)c1ccc(CN2CCSCC2)cc1.[I-]	8	16	16	–	> 16	8	16
NNC(=O)c1ccncc1 [ISONIAZID]	32 (≈ 233 µM)	32	16 (≈ 117 µM)	–	64 (≈ 467 µM)	0.25 (≈ 1.82 µM)	32 (≈ 233 µM)
O=C(Nc1ccc(CN2CCSCC2)cc1)c1ccc(-c2ccccc2)cc1	> 16	16	> 16	–	> 16	> 16	> 16
